# Assay outcomes as filed in PubChem.
# Sampled rows, rich in hits. Any-hit rate of the full collection: about 3.8%.
# KCNQ1 inh = inhibitors of human KCNQ1 potassium channel; P51787; CHO-K1 KCNQ1, FluxOR thallium flux fluorescence; hits give high values; B-score at 10 µM; hit rate 1.3% among 310,000; AID 2642;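 active = compounds whose thallium flux B-score, printed positive for inhibition, exceeds three library SD while starting fluorescence stays within three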;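 note: channel opened by potassium depolarization with thallium stimulus after 20 min compound exposure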
# KCNQ1 pot = potentiators or activators of human KCNQ1 potassium channel; P51787; CHO-K1 KCNQ1, thallium flux FluxOR fluorescence; hits give high values; B-score at 10 µM; hit rate 0.35% among 310,000;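 active = fluorescence ratio B-score, a plate-corrected score, at least three library SD, with initial intensity B-score within 5 SD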
#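 Schedule – 37 °C overnight plating, 90-min dark dye load, 20-min compound pretreatment · System – stable KCNQ1 CHO-K1 line · Probe or stimulus – thallium- and potassium-containing depolarizing buffer · Measured by – kinetic FluxOR fluorescence, 10 s baseline plus 110 s post-stimulus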
# KCNK3 inh = human KCNK3 channel inhibition, primary screen; hit rate 0.84% among 340,000; CHO-KCNK3 thallium flux, FluxOR fluorescence; hits give low values; B-score at 10 µM; O14649;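 active = B-score under library mean minus 4 SD, starting fluorescence ratio at most library mean plus 5 SD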;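 note: more negative B-score means stronger inhibition of thallium flux through KCNK3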
# Target sequence (O14649 whole entry, looked up): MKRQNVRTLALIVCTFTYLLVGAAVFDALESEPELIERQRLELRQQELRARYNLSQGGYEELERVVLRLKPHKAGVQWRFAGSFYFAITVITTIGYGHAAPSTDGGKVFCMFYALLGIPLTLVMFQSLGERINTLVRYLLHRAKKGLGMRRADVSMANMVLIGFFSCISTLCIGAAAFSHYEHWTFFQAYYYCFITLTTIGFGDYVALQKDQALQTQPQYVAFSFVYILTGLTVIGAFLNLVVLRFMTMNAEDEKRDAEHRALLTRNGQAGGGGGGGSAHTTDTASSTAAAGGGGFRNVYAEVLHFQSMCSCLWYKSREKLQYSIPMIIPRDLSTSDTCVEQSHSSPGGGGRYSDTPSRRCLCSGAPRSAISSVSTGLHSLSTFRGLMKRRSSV
# KCNK9 inh = human KCNK9 channel inhibition; hit rate 1.2% among 310,000; HEK293 KCNK9, FluxOR thallium flux fluorescence; hits give low values; B-score at 10 µM; AID 488922;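 active = ratio B-score over 3 SD below the library mean, with starting fluorescence within 5 SD of its mean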;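 note: negative B-score means less thallium flux so channel inhibition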
# Target sequence (Q9NPC2 whole entry, looked up): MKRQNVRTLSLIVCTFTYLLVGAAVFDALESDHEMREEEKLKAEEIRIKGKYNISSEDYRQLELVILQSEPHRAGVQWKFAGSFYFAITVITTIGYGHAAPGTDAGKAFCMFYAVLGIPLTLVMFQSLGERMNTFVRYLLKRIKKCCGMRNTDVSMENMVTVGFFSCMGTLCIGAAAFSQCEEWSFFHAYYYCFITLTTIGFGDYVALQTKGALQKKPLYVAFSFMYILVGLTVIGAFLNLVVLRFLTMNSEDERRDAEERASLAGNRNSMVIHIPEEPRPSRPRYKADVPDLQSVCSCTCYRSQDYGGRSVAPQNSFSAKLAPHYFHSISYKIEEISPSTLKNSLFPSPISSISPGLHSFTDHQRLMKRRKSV
# Kir21 block = Kir2.1 (mouse) channel inhibition. HEK293-Kir2.1, FluxOR thallium flux fluorescence; hits give low values. P35561. B-score at 10 µM. hit rate 0.85% among 310,000;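 active = fluorescence ratio B-score at or below minus 3 SD of library scores, with starting-brightness B-score within 2 SD, cut at about -4.2 in these data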;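 note: channel flux triggered by added potassium and thallium sulfate stimulus; B-score of peak minus minimum fluorescence over baseline after thallium stimulus; more negative B-score means stronger Kir2.1 block with less thallium influx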
# hERG protect = shields human hERG channel from block by proarrhythmic agents | CHO-hERG, FluxOR thallium flux, dofetilide IC70 present | activation (rescue from dofetilide block), less the hit threshold, % at 10 µM | hit rate 0.51% among 310,000 | AID 1511;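 active = activation above the mean of controls blocked by dofetilide plus 5 SD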;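 note: thallium influx through hERG after potassium depolarization seen as dye fluorescence rise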
# KCNQ1 block val = confirmation of human KCNQ1 potassium channel inhibitors | hit rate 93% among 1,600 | shares compounds with KCNQ1 inh | inhibition, % at 10 µM | AID 588353 | KCNQ1 cell line, FluxOR thallium flux fluorescence;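 active = primary screen active, with duplicate mean exceeding buffer control mean plus 3 SD of buffer wells, cut at about 28% in these data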;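 note: 0% = buffer control ratio and 100% = XE991 inhibitor control ratio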
# CHO Tl flux = activity in parental CHO cells lacking KCNQ1; shares compounds with KCNQ1 inh; parental CHO-K1, FluxOR thallium flux fluorescence ratio; hits give low values; zero means no signal rise above baseline; fluorescence ratio (Tl flux) at 10 µM; hit rate 21% among 1,600; AID 588366;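 active = mean of duplicate thallium-flux fluorescence ratios in parental host cells more than 5 SD below the buffer control mean, cut at about 0.38 in these data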;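 note: ratio is peak minus minimum fluorescence divided by baseline fluorescence; actives read low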
# KCNQ1 APC inh = human KCNQ1 inhibition validated by electrophysiology; hit rate 20% among 490; AID 624120; shares compounds with KCNQ1 inh; KCNQ1-CHO cells, automated patch clamp current; calls only at 10 µM;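 active = KCNQ1 current drop exceeding 3 SD of negative control wells, seen in both duplicate runs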;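 note: steady state current during a 2 s step from -80 to +40 mV; negative values mean current inhibition and positive values mean potentiation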
# KCNQ2 spec = KCNQ1 inhibitor that also blocks rat KCNQ2 channel; shares compounds with KCNQ1 inh; hit rate 71% among 1,600; KCNQ2 cells, FluxOR thallium flux fluorescence; inhibition, % at 10 µM; AID 651746;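 active = mean percent inhibition of the KCNQ2 thallium signal more than 5 SD above the buffer-only control wells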;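 note: KCNQ2 expressed in CHO cells; 0% = buffer control wells and 100% = XE-991 inhibitor control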
# KCNQ1-KCNE1 inh = human KCNQ1/KCNE1 inhibition in KCNQ1 specificity screen. inhibition, % at 10 µM. KCNQ1/KCNE1 cells, FluxOR thallium flux fluorescence. shares compounds with KCNQ1 inh. hit rate 77% among 1,600;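 active = mean percent inhibition of duplicate wells above the buffer-only control mean plus 3 SD of those controls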;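 note: 0% = buffer only wells and 100% = XE-991 inhibitor control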
# * = called active by the depositor; i = inactive; nt = no result shown; + = active, no number.
SMILES,KCNQ1 inh,KCNQ1 pot,KCNK3 inh,KCNK9 inh,Kir21 block,hERG protect,KCNQ1 block val,CHO Tl flux,KCNQ2 spec,KCNQ1-KCNE1 inh,others
CCOC(=O)C1(CC2CC2)CCN(Cc2cnc(-c3ccccc3C)nc2)CC1,7*,i,i,i,0.37,-1.8,0.0,0.452,78.3%*,i,
OCCC1CN(CC2CCCCC2)CCN1CC1CCCCC1 (stereo unspecified),i,i,i,i,0.03,-0.1,nt,nt,nt,nt,
CC(O)CNCCNCc1c(OCc2ccccc2)ccc2ccccc12 (stereo unspecified),i,i,i,i,-4.08,-14.1,nt,nt,nt,nt,
Clc1nnc(N2CCCCC2)c2ccccc12,i,i,i,i,-0.4,-8.0,nt,nt,nt,nt,
OCc1cn(-c2ccccc2)nc1-c1ccc(-c2nn(-c3ccccc3)cc2CO)cc1,i,i,i,i,-0.28,-9.5,nt,nt,nt,nt,
CC(C)COC(=O)NCCOC(=O)Nc1cccc(Cl)c1,8*,i,i,i,-1.45,-12.9,123.5*,0.457,112.7%*,91.0%*,KCNQ1 APC inh=+
O=C(c1ccc2c(c1)OCO2)N(Cc1ccco1)C1(C(=O)NC2CCCCC2)CCCCC1,6*,i,i,i,0.34,-9.9,80.0*,0.364*,88.7%*,77.5%*,
O=C(CCS(=O)(=O)c1ccccc1)Nc1nc2c(s1)COc1ccccc1-2,6*,i,i,i,0.24,-21.7,54.0*,0.514,59.3%*,53.5%*,
Cc1ccc(NC(=O)Nc2cccnc2)cc1Cl,7*,i,i,i,-0.02,-16.6,65.5*,0.513,i,i,
O=C(Nc1nc2c(s1)COc1ccccc1-2)c1cccs1,7*,i,i,i,-0.36,-16.4,44.0*,0.524,102.0%*,63.5%*,
COc1ccc(CC(=O)Nc2nc(-c3ccc(F)c(F)c3)cs2)cc1,i,i,i,i,-0.12,-7.6,nt,nt,nt,nt,
COc1ccc(-c2csc3ncnc(N4CCN(c5cccc(C)c5C)CC4)c23)cc1,7*,i,i,i,-0.67,-14.5,93.5*,0.434,68.3%*,148.5%*,KCNQ1 APC inh=i
O=S(=O)(Nc1nc2ccccc2nc1N1CCN(c2ccccc2)CC1)c1ccc(F)cc1,10*,i,i,i,-0.3,-6.4,78.5*,0.387,69.3%*,62.0%*,
O=C(NC1CCCCC1)C(c1ccco1)N(Cc1ccco1)C(=O)c1ccco1 (stereo unspecified),7*,i,i,i,1.58,-7.1,96.0*,0.41,70.3%*,112.5%*,KCNQ1 APC inh=+
COc1ccc(-n2cc(-c3ccccc3)c3c(=O)[nH]cnc32)cc1,i,i,i,i,0.21,-6.3,nt,nt,nt,nt,
Cc1ccc2c(c1)C(SCC(=O)NCCc1ccccc1)CC1(CCCC1)O2 (stereo unspecified),i,i,i,i,2.18,-5.8,nt,nt,nt,nt,
Cc1ccc2cc(CN(CCN(C)C)C(=S)Nc3ccccc3)c(=O)[nH]c2c1C,7*,i,i,i,0.35,11.7*,55.5*,0.508,i,86.0%*,
Cc1ccccc1OCC(=O)Nc1ccccc1N1CCCCC1,8*,i,i,-8*,-2.63,-8.9,120.5*,0.459,95.3%*,170.0%*,KCNQ1 APC inh=i
COC(=O)CCC(=O)N(CCN(C(=O)CCC(=O)OC)c1ccccc1)c1ccccc1,i,i,i,i,-0.04,-7.0,nt,nt,nt,nt,
CCOC(=O)C1CCN(C(=O)c2ccc(N3CCCC3=O)cc2)CC1,nt,nt,i,nt,nt,nt,nt,nt,nt,nt,
CCC(=O)N(Cc1ccco1)c1nc(C(=O)Nc2ccc(Cl)cc2)c(C)s1,9*,i,i,i,-0.29,-13.6,87.5*,0.454,63.3%*,111.0%*,
Cc1ccccc1Oc1ncnc(N)c1[N+](=O)[O-],i,i,i,i,0.03,-1.4,nt,nt,nt,nt,
COc1cc(C)c(CNc2ccc(OC)c(OC)c2)cc1C,i,i,nt,i,1.48,-13.0,nt,nt,nt,nt,
O=C(O)CC1(CC(=O)Nc2ccccc2Br)CCCC1,i,i,i,i,-0.66,-8.2,nt,nt,nt,nt,
NC(=O)c1ccccc1NC(=O)c1ccccc1Cl,i,i,i,i,1.18,-2.6,nt,nt,nt,nt,
SMILES,KCNQ1 inh,KCNQ1 pot,KCNK3 inh,KCNK9 inh,Kir21 block,hERG protect,KCNQ1 block val,CHO Tl flux,KCNQ2 spec,KCNQ1-KCNE1 inh,others
CC(C)Cn1c(N)c(C(=O)COC(=O)CCc2nc3ccccc3s2)c(=O)n(C)c1=O,8*,i,i,i,-0.78,-20.1,132.5*,0.437,84.0%*,96.5%*,KCNQ1 APC inh=i
CC1(C)C(=O)Nc2ccccc2N1C(=O)COC(=O)Cc1ccccc1F,nt,nt,i,nt,nt,nt,nt,nt,nt,nt,
CSc1nnc(C)c(/C=C/Nc2ccc(Cl)cc2)n1,11*,i,i,i,-2.94,-1.2,48.5*,0.429,i,87.5%*,
CCC(=O)NNc1nc2c(F)cccc2s1,i,i,i,i,-0.89,-11.3,nt,nt,nt,nt,
CCN1/C(=C/c2ccc3cc(C)ccc3[n+]2CC)Sc2ccccc21,17*,i,i,i,-15.3,-36.9,+,0.0355*,i,i,
O=C(c1ccc(C(F)(F)F)cc1)c1c[nH]c(C(=O)NCCCn2ccnc2)c1,7*,i,i,i,-2.75,-20.6,59.0*,0.441,i,89.0%*,
Cn1c(=O)c2c(ncn2CC(=O)N2CCN(S(=O)(=O)c3ccc(Cl)cc3)CC2)n(C)c1=O,i,i,i,i,-0.1,-11.2,nt,nt,nt,nt,
Clc1ccccc1COc1ccccc1-c1nnco1,i,i,i,i,0.1,-9.5,nt,nt,nt,nt,
Cc1csc(NC(=O)Nc2cccc(Cl)c2)n1,6*,i,i,i,1.05,-4.6,70.5*,0.518,i,93.0%*,
O=C1NC(=O)/C(=C\c2ccccc2OCc2ccccc2)S1,i,i,i,i,0.01,-8.4,nt,nt,nt,nt,
